Calls of active or inactive are those of the source. No cut-off for these calls is given here.
What was measured:
[1] = system: Escherichia coli; assay: Inhibition of CsgF biogenesis in Escherichia coli K-12 at 2.5 mM after […] by polyacrylamide gel-shift assay; format: functional, organism-based
How it was run: (§1)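 MC4100 was grown 48 h at 26 °C on YESCA agar containing compound at 0.1, 1.0 or 2.5 mM final, with a DMSO carrier control (3.6% v/v). Cells were resuspended in PBS to OD600 0.5 and curli were dissociated with HFIP or formic acid. CsgA, CsgB, CsgF and CsgG were detected by SDS-PAGE immunoblot with curli-specific antibodies. MC4100Δcsg served as negative control.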

[2] = system: Escherichia coli; assay: Inhibition of curli protein biogenesis in Escherichia coli K-12 at 1 mM after […] by polyacrylamide gel-shift assay; format: functional, organism-based; how it was run: as §1
[3] = system: Escherichia coli; assay: Inhibition of curli protein biogenesis in uropathogenic Escherichia coli UTI89 at 60 to 250 uM after 48 hrs in YESCA broth medium by polyacrylamide gel-shift assay; format: functional, organism-based
How it was run: (§2)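 UTI89 was inoculated from an overnight LB culture into YESCA broth containing compound and shaken at 100 rpm, 28 °C, for 48 h. Cells were pelleted, resuspended in PBS and normalized to OD600 0.5. Curli were dissolved with formic acid and analysed by curli-antibody immunoblot. Samples prepared the same way were also imaged by high-resolution EM.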

[4] = system: Escherichia coli; assay: Inhibition of CsgG biogenesis in Escherichia coli K-12 at 2.5 mM after […] by polyacrylamide gel-shift assay; format: functional, organism-based; how it was run: as §1
[5] = system: Escherichia coli; assay: Inhibition of curli protein biogenesis in uropathogenic Escherichia coli UTI89 at 60 to 250 uM after 48 hrs by electron microscopy; format: functional, organism-based; how it was run: as §2
[6] = system: Escherichia coli; assay: Antibacterial activity against Escherichia coli UTI89 at 400 uM after 24 hrs by spectrophotometry; format: functional, organism-based
[7] = molecular target: Major curlin subunit (Escherichia coli (strain K12)) (UniProt P28307); assay: Inhibition of CsgA polymerization in Escherichia coli K-12 at 125 uM after 24 hrs by thioflavin-T amyloid polymerization assay
How it was run: (§3)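 Freshly purified, soluble, unstructured C-terminal His6-CsgA (25 μM) was incubated with 25 μM ThT with or without compound. Fluorescence (excitation 438 nm, emission 495 nm) was followed over time at 60-min intervals. Soluble CsgA was confirmed by SDS-PAGE and anti-CsgA western blot, since polymerized CsgA is SDS-insoluble.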

[8] = molecular target: Major curlin subunit (Escherichia coli (strain K12)) (UniProt P28307); assay: Inhibition of CsgA polymerization in Escherichia coli K-12 at 10 uM after 24 hrs by thioflavin-T amyloid polymerization assay; how it was run: as §3
[9] = molecular target: Major curlin subunit (Escherichia coli (strain K12)) (UniProt P28307); assay: Inhibition of CsgA polymerization in Escherichia coli K-12 at 25 uM after 24 hrs by thioflavin-T amyloid polymerization assay; how it was run: as §3
[10] = system: Escherichia coli; assay: Inhibition of type 1 pili biogenesis in uropathogenic Escherichia coli UTI89 at 5 to 15 uM after 48 hrs by SYTO83 staining-based confocal microscopy; format: functional, organism-based
[11] = system: Escherichia coli; assay: Inhibition of type 1 pili biogenesis in uropathogenic Escherichia coli UTI89 at 5 to 15 uM after 48 hrs by congo red staining-based confocal microscopy; format: functional, organism-based
[12] = system: Escherichia coli; assay: Inhibition of type 1 pili biogenesis in uropathogenic Escherichia coli UTI89 at 5 to 15 uM after 48 hrs by calcofluor staining-based confocal microscopy; format: functional, organism-based
[13] = system: Escherichia coli; assay: Inhibition of […] in uropathogenic Escherichia coli UTI89 at 5 uM after 48 hrs in YESCA broth medium by congo red staining-based […]; format: functional, organism-based
How it was run: (§4)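 Pellicle formation was scored visually in a 24-well plate assay. UTI89 was grown in Congo red-containing YESCA broth at 30 °C, with pellicles judged about 48 h after inoculation. DMSO carrier served as control.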

[14] = system: Escherichia coli; assay: Inhibition of curli protein biogenesis in uropathogenic Escherichia coli UTI89 assessed as inhibition of biofilm formation in PVC wells at 50 uM after 48 hrs in YESCA broth medium by crystal violet staining; format: functional; details: UTI89, 48 h
How it was run: (§5)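 UTI89 was grown 48 h in YESCA broth in PVC microtiter wells with compound. Wells were rinsed, stained with crystal violet and quantified. Percent inhibition is relative to no-compound controls included on each plate. Data are four experiments, with bars as s.d.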

[15] = system: Escherichia coli; assay: Inhibition of curli protein biogenesis in uropathogenic Escherichia coli UTI89 assessed as inhibition of biofilm formation in PVC wells at 100 uM after 48 hrs in YESCA broth medium by crystal violet staining; format: functional; details: UTI89, 48 h; how it was run: as §5
[16] = system: Escherichia coli; assay: Inhibition of type 1 pili biogenesis in uropathogenic Escherichia coli UTI89 assessed as complete inhibition of biofilm formation in PVC wells at 50 uM after 48 hrs in LB broth medium by crystal violet staining; format: functional; details: UTI89, 48 h
How it was run: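 UTI89 was grown 48 h in LB broth in PVC microtiter wells with compound; biofilm here is type 1 pili-dependent. Wells were rinsed and stained with crystal violet. Percent inhibition is relative to no-compound controls on each plate, from four experiments.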

[17] = system: Escherichia coli; assay: Antibacterial activity against uropathogenic Escherichia coli UTI89 infected in C3H/HeN mouse assessed as reduction bacterial load in bladder at 250 uM after 6 hrs post-infection by punctate violet staining relative to control; format: functional, Urinary bladder
How it was run: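 UTI89 was grown under type 1 pili-inducing conditions with or without 250 μM compound, then resuspended in PBS to OD600 0.5. 50 μl (1–2 × 10^7 CFU) was instilled transurethrally into 7–8-week-old female C3H/HeN mice. At 6 hpi, bladders were homogenized and plated for CFU (16 h, 37 °C), or fixed and LacZ-stained to count IBCs. Two-tailed Mann-Whitney test.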

[18] = system: Escherichia coli; assay: Inhibition of curli protein biogenesis in uropathogenic Escherichia coli UTI89 at 60 to 250 uM after 48 hrs in YESCA broth medium by polyacrylamide gel-shift assay
[19] = system: Escherichia coli; assay: Inhibition of curli protein biogenesis in Escherichia coli K-12 at 2.5 mM […] by polyacrylamide gel-shift assay; format: functional, organism-based; how it was run: as §1
[20] = system: Escherichia coli; assay: Inhibition of type 1 pili biogenesis in uropathogenic Escherichia coli UTI89 at 25 uM after 48 hrs in YESCA broth medium by […]; format: functional, organism-based; how it was run: as §4
[21] = system: Escherichia coli; assay: Inhibition of curli protein biogenesis in uropathogenic Escherichia coli UTI89 assessed as complete inhibition of biofilm formation in PVC wells at 200 uM after 48 hrs in YESCA broth medium by crystal violet staining; format: functional, organism-based; how it was run: as §5
[22] = system: Escherichia coli; assay: Inhibition of curli protein biogenesis in uropathogenic Escherichia coli UTI89 assessed as complete inhibition of biofilm formation in PVC wells at 400 uM after 48 hrs in YESCA broth medium by crystal violet staining; format: functional, organism-based; how it was run: as §5
[23] = system: Escherichia coli; assay: Inhibition of type 1 pili biogenesis in uropathogenic Escherichia coli UTI89 at 500 uM after 48 hrs in YESCA broth medium by congo red staining-based confocal microscopy; format: functional, organism-based; details: in the assay text read “curli-dependent pellicle formation” for “type 1 pili biogenesis”; how it was run: as §4
[24] = system: Escherichia coli; assay: Inhibition of curli protein biogenesis in uropathogenic Escherichia coli UTI89 assessed as complete inhibition of biofilm formation in PVC wells at 50 to 400 uM after 48 hrs in YESCA broth medium by crystal violet staining; format: functional, organism-based; how it was run: as §5

Chain of Major curlin subunit (Escherichia coli (strain K12)) (P28307 whole entry): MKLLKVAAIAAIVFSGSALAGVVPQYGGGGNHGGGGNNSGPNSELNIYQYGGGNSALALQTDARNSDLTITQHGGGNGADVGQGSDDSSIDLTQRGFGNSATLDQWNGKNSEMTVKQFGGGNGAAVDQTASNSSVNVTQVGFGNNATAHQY

For `O=C(O)[C@@H]1CSc2c(-c3cccc(C(F)(F)F)c3)c(Cc3cccc4ccccc34)cc(=O)n21`, which inhibition [1] is on record?
The inhibition was “inactive”.

What about the inhibition [2] of the same compound?
The inhibition was “Active”.

And the inhibition [3]?
Its inhibition is “Active”.

And the inhibition [4]?
Its inhibition is “inactive”.

What about the inhibition [5] of the same compound?
The inhibition was “Active”.

What about the Activity [6] of the same compound?
The Activity was “inactive”.

What about the inhibition [7] of the same compound?
The inhibition was “Active”.

And the inhibition [8]?
Its inhibition is “Active”.

And the inhibition [9]?
Its inhibition is “Active”.

And the inhibition [10]?
Its inhibition is “Active”.

What about the inhibition [11] of the same compound?
Its inhibition is “Active”.

And the inhibition [12]?
Its inhibition is “Active”.

What about the inhibition [13] of the same compound?
The inhibition was “Active”.

What about the inhibition at 50 µM [14] of the same compound?
Its inhibition at 50 µM is 50%.

And the inhibition at 100 µM [15]?
The inhibition at 100 µM was 90%.

What about the inhibition at 50 µM [16] of the same compound?
Its inhibition at 50 µM is 99%.

And the “fold change (FC)” value [17]?
Its value is 10.

What about the inhibition [18] of the same compound?
Its inhibition is “Active”.

What does the source list for `O=C(O)[C@@H]1CSc2c(-c3ccc(F)c(F)c3)c(Cc3ccc4ccccc4c3)cc(=O)n21`?
inhibition [1]: inactive; inhibition [19]: Active; inhibition [3]: Active; inhibition [4]: inactive; inhibition [5]: Active; Activity [6]: inactive; inhibition [7]: Active; inhibition [9]: Active; inhibition [10]: Active; inhibition [11]: Active; inhibition [12]: Active; inhibition [20]: Active; inhibition at 100 µM [15]: 50%; inhibition [21]: Active; inhibition [22]: Active; inhibition at 50 µM [16]: 92%; inhibition [18]: Active

`O=C(O)[C@@H]1CSc2c(C3CC3)c(Cc3cccc4ccccc34)cc(=O)n21` was tested. Which inhibition [1] did it give?
Its inhibition is “inactive”.

And the inhibition [4]?
Its inhibition is “inactive”.

And the inhibition [5]?
Its inhibition is “inactive”.

What about the Activity [6] of the same compound?
Its Activity is “inactive”.

And the inhibition [23]?
The inhibition was “inactive”.

What about the inhibition [24] of the same compound?
The inhibition was “inactive”.

And the inhibition at 50 µM [16]?
Its inhibition at 50 µM is 38%.

With `O=C(O)[C@@H]1CSc2c(-c3ccc(Br)cc3)c(Cc3cccc4ccccc34)cc(=O)n21` as the compound, how does the inhibition [1] read?
The inhibition was “inactive”.

And the inhibition [19]?
The inhibition was “inactive”.

What about the inhibition [3] of the same compound?
Its inhibition is “Active”.

What about the inhibition [4] of the same compound?
Its inhibition is “inactive”.

What about the inhibition [5] of the same compound?
Its inhibition is “Active”.

What about the Activity [6] of the same compound?
Its Activity is “inactive”.

And the inhibition [13]?
Its inhibition is “inactive”.

What about the inhibition at 100 µM [15] of the same compound?
Its inhibition at 100 µM is 50%.

And the inhibition [21]?
Its inhibition is “Active”.

And the inhibition [22]?
The inhibition was “Active”.

What about the inhibition [18] of the same compound?
Its inhibition is “Active”.
